Most compounds without a hit are left out; they make up all but 3.9% or so of the library.
TIM10 inh: growth inhibitors of isogenic TIM10 control yeast, primary screen, counter-screen for tim10-1 yeast inhibitor project, luminescence, uHTS; inhibition, % at 10 µM; S. cerevisiae TIM10 strain growth, BacTiter-Glo luminescence, 24 h; AID 463195, 2010; hit rate 1.4% among 330,000;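 active means inhibition of 40% or more at the single tested concentration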;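 further: wild-type TIM10 isogenic control strain grown at permissive 25 °C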
tim23-1 inh: growth inhibitors of tim23-1 mutant yeast, primary screen, luminescence, uHTS; AID 463212, 2010; hit rate 1.3% among 330,000; inhibition, % at 20 µM; S. cerevisiae tim23-1 growth, BacTiter-Glo luminescence, 24 h;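 active means growth inhibition of the mutant yeast at or above 50%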;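 further: temperature-sensitive mutant grown at 25 °C; plate controls were DMSO-treated mutant yeast for no effect and medium wells lacking yeast for full effect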
tim10-1 inh: growth inhibitors of tim10-1 mutant yeast, primary screen, luminescence, uHTS. S. cerevisiae tim10-1 ts strain growth, BacTiter-Glo, 24 h. inhibition, % at 20 µM. hit rate 2.2% among 330,000;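 active means inhibition of at least 40%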;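 further: mutant grown at 25 °C; 0% = DMSO wells with yeast and 100% = wells holding no yeast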
UPR XBP1 act: activators of adaptive XBP1 UPR arm, primary screen, cell-based, CHO-XBP1 luciferase reporter, luminescence, uHTS; IRE1-XBP1 UPR activation; percent of tunicamycin response, DMSO as zero; activation, % at 20 µM; hit rate 0.33% among 330,000;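 active means versus positive control, 20 µM dose yields 30% or more activation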;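 further: 100% = tunicamycin at 10 µg/mL and 0% = DMSO only wells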
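Material: CHO-XBP1 cells stably carrying IRE1-XBP1-driven luciferase reporter | Medium: F12 with 10% serum | Compound dosing: 20 µM single concentration, DMSO 1% | Incubation: Overnight seeding at 37 °C, 6 h compound treatment at 37 °C | Detection: Steady-Glo luminescence read | Read-out basis: % activation of reporter signal versus tunicamycin and DMSO controls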
CHOP UPR activ: activators of apoptotic CHOP UPR arm, primary screen, cell-based, CHO-CHOP luciferase reporter, luminescence, uHTS; UPR activation; percent of tunicamycin response over DMSO baseline; activation, % at 10 µM; hit rate 0.34% among 330,000;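 active means at 10 µM dose, activation of 40% or more, normalized to positive control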;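 further: 100% = tunicamycin at 10 µg/mL and 0% = DMSO alone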
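measured by = luciferase luminescence | assay system = CHO-CHOP cells, stable luciferase reporter of PERK-eIF2a-CHOP signalling | amount = 500 reporter cells seeded per well | timing = 6 h compound exposure at 37 °C after overnight seeding | controls = positive tunicamycin 10 µg/mL, negative DMSO alone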
TIM10 conf: growth inhibitors of wild-type TIM10 yeast, confirmation, counter-screen for tim10-1 synthetic lethality project, single concentration, luminescence, S. cerevisiae; hit rate 63% among 4,600; inhibition, % at 10 µM; S. cerevisiae tim10 strain growth, BacTiter-Glo luminescence, 24 h; shares compounds with TIM10 inh; AID 463215, 2010;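 active means inhibition of yeast growth at or above a set limit in either of two replicates at 10 µM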;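 further: this counterscreen used the strain with wild-type TIM10; 0% = yeast with DMSO and 100% = medium wells lacking yeast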
Active calls of the source: *; . = no result given.

SMILES	TIM10 inh	tim23-1 inh	tim10-1 inh	UPR XBP1 act	CHOP UPR activ	TIM10 conf
Cn1c(N2CCCC2)nc2c1c(=O)n(Cc1ccc(F)cc1)c(=O)n2C	27	23	27	1	2	.
O=C(c1cc(Cl)ccc1[N+](=O)[O-])n1cnc2ccccc21	41*	48	35	-1	-2	29
CCc1ccc(N(C(=O)c2ccco2)C(C(=O)NC2CCCC2)c2ccco2)cc1 (centres undefined)	42*	23	27	-3	5	-27
COC(=O)[C@@H]1CCCN1C(=O)CCc1nnc(CCC2CCCCC2)o1	45*	16	22	1	3	-22
CC(=O)C(Sc1nc(NC(C)(C)C)nc(N(C)C)n1)C(C)=O	44*	27	29	-1	1	12
O=C(Nc1ccncc1)c1cn(-c2ccccc2)nc1-c1cccs1	44*	17	34	3	7	53*
C=CCn1c(=O)/c(=C/c2ccc(F)cc2)s/c1=C(\C#N)c1nnc2n1CCCCC2	44*	49	33	-2	0	40*
COc1ccc(CN(C)C(=O)c2ccccc2Sc2ccccc2C#N)c(OC)c1	9	32	17	-6	1	.
CCc1cc(-c2n[nH]c(=S)n2C(C)c2ccccc2)cs1 (centres undefined)	41*	40	26	0	0	20
O=C(COc1ccccc1)NCC(=O)N1CCCCCC1	-2	-8	-3	-2	0	.
O=C(Nc1ccc2ccccc2c1)C(c1ccccc1)C1CCCC1 (centres undefined)	44*	7	20	0	-3	24
CC1CN(C(=O)c2cccc(S(=O)(=O)N3CCN(c4ccccc4)CC3)c2)CC(C)O1 (centres undefined)	-18	15	-47	-2	1	.
CCC(c1nnc(SCc2nc3ccccc3s2)n1Cc1ccccc1)N(C)C (centres undefined)	41*	23	33	2	5	-18
Cc1ccc(S(=O)(=O)N2CCN(Cc3cc(=O)n4ccccc4n3)CC2)c(C)c1	15	23	19	-4	-2	.
Nc1nnc(-c2cccc(F)c2)s1	1	-4	-8	-1	-1	.
Cc1[nH]nc2c1C(c1ccc(-c3ccc(Cl)cc3)o1)C(C#N)=C(N)O2 (centres undefined)	22	34	34	6	3	.
O=C(O)c1cc2ccccc2c(N=Nc2cccnc2)c1O	2	17	20	-1	10	.
Fc1ccc(/C=N/n2c(-c3cccs3)n[nH]c2=S)cc1	45*	41	30	-1	-2	28
COc1cccc(N2CCN(C(=O)c3ccc4nc(N5CCC(C)CC5)sc4c3)CC2)c1	42*	39	31	-4	2	42*
Cc1ccc2c(=O)cc(C(=O)NCc3ccccc3)oc2c1C	31	32	-2	0	1	.
CCc1ccc(N(C(=O)c2snc(C(N)=O)c2N)C(C(=O)NCC2CCCO2)c2ccco2)cc1 (centres undefined)	3	16	2	-1	2	.
O=C(Nc1cc(Oc2ccc(Cl)cc2)cc([N+](=O)[O-])c1)c1ccco1	65*	40	32	1	0	-13
Nc1nc2ccccc2n1/N=C/c1ccc(Br)cc1	44*	36	19	3	5	30
Oc1c(Cl)cc(Cl)cc1Sc1cc(Cl)cc(Cl)c1O	45*	34	-80	-2	1	39*
Clc1cccc(Cl)c1CSc1cc2c(nn1)-c1ccccc1CC2	40*	26	38	5	4	-1
SMILES	TIM10 inh	tim23-1 inh	tim10-1 inh	UPR XBP1 act	CHOP UPR activ	TIM10 conf
O=C(CN1CCN(c2nc(-c3ccc(Cl)cc3)cs2)CC1)NCc1ccco1	42*	23	20	2	0	29*
C=CCn1c(O)c(N=Nc2ccccc2O)c2ccccc21	49*	48	-15	5	1	65*
Cc1scc(C(=O)N/N=C/c2ccc(OCC(C)C)cc2)c1C	44*	30	17	-1	0	20
CCC(CC)C(=O)Nc1nnc(S(=O)(=O)N2CCCc3ccccc32)s1	8	3	16	-2	-2	.
S=C1NC2=C(CCC/C2=C\c2ccc(Cl)cc2)C(c2ccc(Cl)cc2)N1 (centres undefined)	22	13	35	4	3	.
CCc1ccccc1NC(=S)N(Cc1cccs1)C1CCCC1	40*	11	34	-4	0	15
C=CCN(CC=C)C(=S)NC(=O)/C=C/c1ccc(OC)cc1	44*	45	20	-1	1	11
COc1ccc(/C=C/C(=O)N2CCN(S(=O)(=O)c3ccccc3Br)CC2)cc1OC	13	16	13	0	1	.
O=C(Nc1ccccc1)N1N=C(c2cccs2)CC1c1cccs1 (centres undefined)	25	33	4	-1	-1	.
CCOC(=O)c1sc(NC(=O)c2ccc(Br)o2)cc1C	6	15	-13	2	2	.
CCCOc1ccc(CC(=O)NNC(=S)Nc2ccccc2)cc1Br	46*	42	31	0	1	27*
N#CC1(NC(=O)CSc2nnc(Nc3ccccc3F)s2)CCCC1	3	7	5	2	2	.
N#CCC(=O)N/N=C\c1cc(Br)ccc1OC/C=C/c1ccccc1	16	7	5	-1	5	.
CCC(C)(C)n1nnnc1C(c1cccs1)N1CCc2ccccc21 (centres undefined)	50*	47	33	-3	0	34*
CCn1c(=O)c([N+](=O)[O-])c(Cl)c2ccccc21	78*	37	33	-6	-10	79*
O=C(N/N=C/c1cccc(OC(=O)c2ccco2)c1)c1ccc(F)cc1	41*	14	13	2	5	32*
COC(=O)c1ccccc1NC(=O)COC(=O)c1ccccc1N=Nc1ccc(N(C)C)cc1	10	12	25	6	1	.
CC(C)n1nnnc1SCC(=O)N(C)C1CCS(=O)(=O)C1 (centres undefined)	-4	-6	-8	0	1	.
CC(=O)Nc1cccc(C(=O)/C=C/c2ccc(Br)cc2)c1	35	45	23	13	7	.
CC(=O)c1ccc(S(=O)(=O)NC2CCCCCCC2)cc1	13	32	36	7	1	.
